Most compounds without a hit are left out; they make up all but 0.99% or so of the library.
NPR1 activator – GC-A (human) enzyme activation. activation, % at 10 µM. P16066. actives 0.14% (n = 370,000). HEK293 GC-A cells, cGMP TR-FRET, EC30 ANP; 0% at EC30 ANP, 100% saturating ANP; in the data active means activation above about 40%
CaV13 ICDI inh – Disruptors of the CACNA1D IQ motif to Ca2+-dependent inactivation inhibitor domain association, primary screening, Förster resonance energy transfer in intact living …; inhibition, % at 12.3 µM; HEK cells, CFP/YFP FRET ICDI-IQ, plate reader, 10 min; percent FRET-ratio fall versus neutral wells; actives 0.098% (n = 340,000);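 active means mean replicate inhibition of at least 30% and at least 1% of replicates passing that level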
NSD2 inh – inhibitors of human histone methyltransferase NSD2; O96028; NSD2 peptide methylation, AlphaScreen, 120 min; inhibition, % at 12.5 µM; actives 0.54% (n = 310,000); AID 743445; in the data active means inhibition above about 50%
GC-B act – GC-B (human) receptor activation; actives 0.11% (n = 370,000); activation, % at 10 µM; HEK293-GC-B cells, CNP EC30, cGMP TR-FRET; 0% at EC30 CNP, 100% saturating CNP;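 active means activation at 10 µM reaching about 35% in either raw or pattern-adjusted values, limit read from the data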
Target sequence (P20594 whole entry, looked up): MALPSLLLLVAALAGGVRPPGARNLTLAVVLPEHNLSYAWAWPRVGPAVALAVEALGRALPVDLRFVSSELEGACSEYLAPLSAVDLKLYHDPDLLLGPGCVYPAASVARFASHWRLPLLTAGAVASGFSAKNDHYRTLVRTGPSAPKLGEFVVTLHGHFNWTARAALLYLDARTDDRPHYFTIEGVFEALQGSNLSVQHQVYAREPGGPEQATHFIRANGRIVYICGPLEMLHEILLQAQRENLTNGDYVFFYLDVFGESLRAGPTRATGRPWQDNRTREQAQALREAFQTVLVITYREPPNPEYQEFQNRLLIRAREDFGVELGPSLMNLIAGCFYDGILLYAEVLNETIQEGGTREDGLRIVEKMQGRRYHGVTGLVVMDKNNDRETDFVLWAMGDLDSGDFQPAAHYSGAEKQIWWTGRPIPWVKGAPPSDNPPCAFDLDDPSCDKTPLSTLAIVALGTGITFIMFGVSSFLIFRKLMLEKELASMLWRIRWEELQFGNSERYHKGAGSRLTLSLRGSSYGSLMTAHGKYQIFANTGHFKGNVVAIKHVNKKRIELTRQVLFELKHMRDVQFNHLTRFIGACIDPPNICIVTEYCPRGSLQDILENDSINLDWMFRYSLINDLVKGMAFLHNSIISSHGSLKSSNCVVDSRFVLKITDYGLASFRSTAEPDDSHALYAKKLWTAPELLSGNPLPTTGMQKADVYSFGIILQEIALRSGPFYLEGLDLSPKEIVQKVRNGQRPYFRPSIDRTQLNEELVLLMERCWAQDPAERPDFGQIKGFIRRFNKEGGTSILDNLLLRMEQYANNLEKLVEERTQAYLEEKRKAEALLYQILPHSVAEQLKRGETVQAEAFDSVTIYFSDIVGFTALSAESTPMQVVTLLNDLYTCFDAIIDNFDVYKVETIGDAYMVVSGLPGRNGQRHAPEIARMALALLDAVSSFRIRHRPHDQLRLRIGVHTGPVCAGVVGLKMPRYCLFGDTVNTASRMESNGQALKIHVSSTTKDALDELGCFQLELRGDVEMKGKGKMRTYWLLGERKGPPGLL
CASP6 VEID inh – caspase-6 (human) enzyme inhibition. purified caspase-6, Z-VEID-R110 cleavage fluorescence. inhibition, % at 12.5 µM. AID 686996. P55212. actives 0.53% (n = 350,000);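 active means mean inhibition across replicates at least about 35%, with every replicate also reaching that limit, limit read from the data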
FN deposit inh – fibronectin deposition inhibition | actives 0.086% (n = 350,000) | AID 743247 | AH1F fibroblasts, Alexa488-fibronectin deposition fluorescence, overnight | inhibition, % at 12.6 µM;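 active means mean inhibition across replicates of 30% or more, regardless of how many single replicates reach that level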
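Assay system: AH1F fibroblasts / Quantity: 10000 cells per well / Medium: DMEM plus 2% serum, read in PBS / Reagent: labelled fibronectin 24 nM / Dosing: single dose, pinned / Times: 1 h cell attachment, overnight exposure to compound and label / Signal: fluorescence, ex 485 nm, em 525 nm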
Alpha artifact – AlphaScreen assay artifact in NSD2 counter-screen | AC35, µM (highest dose often 10 µM) | actives 9.4% (n = 1,500) | AlphaScreen artifact counterscreen, preloaded methylated H4 peptide | shares compounds with NSD2 inh | AID 1053174; call rule not given here
Each line names hits and unclear results; the compound was inactive in the other large screens (follow-up assays come after a bar, where shown).

Cc1ccc(C)c(N2C(=N)S/C(=C\c3ccc(-c4ccccc4C(=O)O)o3)C2=O)c1	NSD2 inh 54, CASP6 VEID inh 37 | Alpha artifact inactive
COc1ccccc1OCc1ccc(C(=O)N(C)C)o1	none (no result: CASP6 VEID inh, FN deposit inh)
C=CCOc1ccc(NC(=O)C2CC(=O)N(C(C)C)C2)cc1 (stereo unspecified)	NSD2 inh 56 (no result: CASP6 VEID inh) | Alpha artifact inactive
CCN(CC)CCCN=Cc1c(-c2ccccc2)[nH]n(-c2nc3ccccc3s2)c1=O	NSD2 inh 75 | Alpha artifact inactive
CCOC(=O)C1=C(C)N=c2s/c(=C\c3ccc(OCC(=O)O)cc3)c(=O)n2C1c1ccccc1OC (stereo unspecified)	none
CCOC(=O)c1c(-c2ccc(Br)cc2)csc1/N=C/C1C(=O)CC(C)(C)CC1=O	none (no result: NPR1 activator, CaV13 ICDI inh, GC-B act, CASP6 VEID inh, FN deposit inh)
O=C(O)CC(C(=O)O)N1C(=O)/C(=C/c2ccc(-c3nc4ccccc4s3)o2)SC1=S (stereo unspecified)	NSD2 inh 67 (no result: CASP6 VEID inh, FN deposit inh) | Alpha artifact inactive
COc1ccccc1S(=O)(=O)N1C[C@H](O)COC[C@@H]2O[C@H](CC(=O)O)CC[C@H]21	none (no result: NPR1 activator, CaV13 ICDI inh, NSD2 inh, GC-B act)
O=C(/C=C/c1ccccc1)NCc1cccnc1	none
COc1ccc(S(=O)(=O)N2CCCCC2)cc1NC(=O)Cc1ccsc1	NSD2 inh 51.0 | Alpha artifact inactive
O=C(O)c1cccc(NC2=C(Cl)C(=O)c3ccccc3C2=O)c1	NSD2 inh 99 | Alpha artifact inactive
COc1cc(-c2nnn(Cc3ccccc3C)n2)cc(OC)c1OC	NSD2 inh 54 | Alpha artifact inactive
COc1ccccc1-c1cnc2c(c1)C(=O)N([C@@H](C)CO)C[C@@H](C)[C@@H](CN(C)CC1CCOCC1)O2	none (no result: NPR1 activator, CaV13 ICDI inh, NSD2 inh, GC-B act, FN deposit inh)
COc1cccc(N2[C@@H](CC(=O)O)c3ccc(/C=C/C(=O)O)cc3S2(=O)=O)c1	CASP6 VEID inh 62 (no result: NSD2 inh)
CCCc1nc2sc3ccccc3c(=O)c2c(=O)n1Cc1ccccc1	NSD2 inh 61 | Alpha artifact inactive
CC(C)=NOCC(=O)Nn1c(COc2c(C)cccc2C)nc2ccccc2c1=O	NSD2 inh 56.5 | Alpha artifact inactive
Cn1c(=O)c2c(nc(N3CCCC3)n2CC(O)CO)n(C)c1=O (stereo unspecified)	none (no result: CASP6 VEID inh)
COc1ccc2noc3c2c1C(=O)c1ccccc1-3	NSD2 inh 108, CASP6 VEID inh 46 | Alpha artifact inactive
O=Cc1ccc(OC(=O)C2CC(=O)N(c3ccc(F)cc3)C2)cc1 (stereo unspecified)	NSD2 inh 124.5 (no result: CASP6 VEID inh) | Alpha artifact inactive
O=C(Nc1ccccc1C(=O)O)c1cncc(Br)c1	NSD2 inh 68 (no result: CASP6 VEID inh) | Alpha artifact inactive
O=C(C[C@@H]1C=C[C@H](NC(=O)NC2CCCCC2)[C@@H](CO)O1)NCc1ccccc1	none (no result: NPR1 activator, CaV13 ICDI inh, NSD2 inh, GC-B act, FN deposit inh)
CCc1cccc(NC(=O)CCCCCC2NC(=O)NC2C)c1 (stereo unspecified)	none (no result: NSD2 inh)
CC(C)NC1=C(Cl)C(=O)c2ccccc2C1=O	none (no result: CaV13 ICDI inh, CASP6 VEID inh, FN deposit inh)
CN(C)c1ccc(N=c2sc3ccccc3n2C)cc1	NSD2 inh 57 (no result: CASP6 VEID inh) | Alpha artifact 8.9µM
Oc1cc(NCc2ccc(F)cc2)cc2cccnc12	none (no result: NSD2 inh)
Cc1ccc(/C=N/NC(=O)C(O)c2ccccc2)o1 (stereo unspecified)	none
COc1ccc(C)cc1NC(=O)c1cc(S(=O)(=O)N2CCC3(CC2)OCCO3)ccc1F	none
COc1ccc2nc3cccc(OC)c3nc2c1	NSD2 inh 101, CASP6 VEID inh 50 (no result: FN deposit inh) | Alpha artifact inactive
Cc1ccc(CC(=O)Nc2nncs2)cc1	NSD2 inh 57 (no result: CASP6 VEID inh) | Alpha artifact inactive
COc1cccc(N2[C@@H](CC(C)=O)c3ccccc3S2(=O)=O)c1	none (no result: NSD2 inh)
O=C1C(Cl)=C(NCCc2ccccc2)C(=O)c2ccccc21	NSD2 inh 81, CASP6 VEID inh 44 | Alpha artifact inactive
O=C(O)C1CC(=O)N(c2ccc(F)cc2)C1 (stereo unspecified)	none (no result: CASP6 VEID inh)
Nc1nc(Nc2ccccc2F)nc(NCc2ccccc2)c1[N+](=O)[O-]	none
Cc1ccc(NC(=O)Cn2nnc(C(=O)NCc3ccccc3)c2N)cc1C	NSD2 inh 56 | Alpha artifact inactive
Nc1nc(Nc2ccccc2F)nc(NCCO)c1[N+](=O)[O-]	NSD2 inh 60 | Alpha artifact inactive
O=C1C(NS(=O)(=O)c2ccc(Br)cc2)=C(N2CCCCC2)C(=O)c2ccccc21	NSD2 inh 58 | Alpha artifact 2.4µM
Cc1oc(-c2cccs2)nc1CN1CCN(C2CCCC2)C(CCO)C1 (stereo unspecified)	NSD2 inh 52 | Alpha artifact inactive
O=[N+]([O-])c1ccc(NCCN2CCOCC2)c([N+](=O)[O-])c1	CASP6 VEID inh 41.8
Cc1cccc(S(=O)(=O)Nc2cccc3c2C(=O)c2ccccc2-3)c1	none (no result: CASP6 VEID inh)
Cc1ccc(NC(=S)NNc2ccc([N+](=O)[O-])cc2S(=O)(=O)Nc2ccccc2C(=O)O)cc1C	none (no result: CASP6 VEID inh, FN deposit inh)
CCOC(=O)Cn1ncc(-c2ccccc2)c1N	NSD2 inh 128 (no result: CASP6 VEID inh) | Alpha artifact inactive
COc1cc(OC)c(-c2c3cc(O)c(=O)cc-3oc3cc(O)c(O)cc23)cc1OC	NSD2 inh 143, CASP6 VEID inh 64 | Alpha artifact 0.85µM
COc1cccc(CN(C)C(=O)c2ccc(OCC(=O)Nc3cccc(C(F)(F)F)c3)c(OC)c2)c1	none
Cc1ccccc1-c1nc(CS(=O)CC(=O)NCc2ccccc2)c(C)o1 (stereo unspecified)	none (no result: NSD2 inh)
O=C(COC(=O)c1ccc([N+](=O)[O-])s1)Nc1ccc(Cl)cn1	none
Cc1ccc(NC(=S)N2CCC(NC(=O)c3ccc(F)cc3)CC2)cc1	NSD2 inh 61 | Alpha artifact inactive
C[C@H](CO)N1C[C@H](C)[C@@H](CN(C)C(=O)c2cccnc2)Oc2ncc(-c3ccc(C#N)cc3)cc2C1=O	none (no result: NPR1 activator, CaV13 ICDI inh, NSD2 inh, GC-B act, CASP6 VEID inh)
Cc1ccc2nc(C)cc(C(=O)NC3CCCCCC3)c2c1	none
C[C@@H]1CCCCO[C@H](CN(C)S(=O)(=O)c2ccc(F)cc2)[C@@H](C)CN([C@@H](C)CO)C(=O)c2cc(NC(=O)Nc3ccc4c(c3)OCO4)ccc2O1	none (no result: NPR1 activator, CaV13 ICDI inh, NSD2 inh, GC-B act)
O=C(C[C@H]1CC[C@H]2[C@@H](COC[C@H](O)CN2S(=O)(=O)c2ccc(Cl)cc2)O1)N[C@H]1CCN(Cc2ccccc2)C1	none (no result: NPR1 activator, CaV13 ICDI inh, NSD2 inh, GC-B act)
COc1ccc(NC(=O)Nc2ccc3c(c2)CC(=O)N([C@H](C)CO)C[C@H](C)[C@H](CN(C)C(=O)NC(C)C)O3)cc1	none (no result: NPR1 activator, CaV13 ICDI inh, NSD2 inh, GC-B act, FN deposit inh)
C=CCn1c(NS(=O)(=O)c2ccccc2)c(S(=O)(=O)c2ccc(C)cc2)c2nc3ccccc3nc21	NSD2 inh 115 | Alpha artifact inactive

Source: PubChem BioAssay
